Compound activity from PubChem BioAssay.
TAG inh – triacylglycerol accumulation inhibition. H9c2 cells, Nile Red lipid (TAG) fluorescence; cells loaded with 200 µM oleic acid. inhibition, % at 12.5 µM. 230,000 tested, 0.66% active;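 active means pattern-corrected inhibition of lipid staining of at least 50% with the nuclear-stain viability signal not falling by more than 50%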
Hep lipid drop – modulators of hepatic lipid droplet formation. AML12 mouse hepatocytes, oleate lipid droplets, BODIPY imaging. inhibition, % at 6.5 µM. 240,000 tested, 0.4% active. AID 1656;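 active means lipid droplet intensity inhibited by at least 50%, with more than 500 cells counted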
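Assay system: AML12 mouse liver cells | Compound: 6.5 µM single-point dosing | Schedule: Overnight exposure | Technique: Fluorescence imaging, 20x objective, two fields per well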
Jurkat NFkB inh – inhibitors of the PMA/ionomycin-induced NF-kB reporter in Jurkat cells | PMA/ionomycin-induced NF-kB luciferase reporter, luminescence | inhibition, % at 4 µM | 330,000 tested, 0.53% active | AID 435003; in the data active means inhibition above about 50%
697 NFkB inh – inhibitors of the PMA/ionomycin-induced NF-kB reporter in 697 B cells; AID 435022; 697 B-cell NF-kB luciferase reporter, 16 h; inhibition, % at 4 µM; 330,000 tested, 0.33% active; in the data active means inhibition above about 35%
hiPSC survival – hiPSC single-cell survival enhancement; ATPlite luminescence; 100% = ROCK inhibitor wells, 0% = DMSO; survival enhancement, % at 20 µM; 360,000 tested, 0.044% active; AID 602274; in the data active means survival enhancement above about 18%;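 further: cells exposed to compounds for 16 hours before the ATP read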
Gli-Sufu block – blocks Gli-Sufu signaling in a luciferase reporter. Sufu-KO-LIGHT fibroblasts, Gli luciferase reporter luminescence. inhibition, % at 5 µM. 340,000 tested, 0.74% active;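 active means inhibition above about 55%, limit read from the data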
Gli antag conf – Gli-SUFU antagonism confirmation, single concentration; shares compounds with Gli-Sufu block; Sufu-KO-LIGHT cells, Gli luciferase reporter, luminescence; inhibition, % at 5 µM; 2,500 tested, 40% active; AID 602428;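 active means mean inhibition at 5 µM reaching about 45%, limit read from the data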
SufuKO cytotox – counter-screen for Gli-SUFU antagonists: cytotoxicity; AID 651994; Sufu-KO-LIGHT cells cytotoxicity, ATP luminescence; shares compounds with Gli-Sufu block; 2,500 tested, 32% active; cytotoxicity, % at 5 µM;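 active means mean cytotoxicity at 5 µM above about 25%, limit read from the data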;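 further: cells exposed to compound overnight for roughly 16 to 18 hours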
Wnt3a counter – Wnt3a reporter inhibition counter-screen. shares compounds with Gli-Sufu block. Wnt-LIGHT cells, Wnt3a-driven luciferase reporter, luminescence. inhibition, % at 6.25 µM. 2,500 tested, 20% active;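 active means mean inhibition above about 25%, limit read from the data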
Numbers stand for hits. Only some compounds are listed: those with a hit (about 1.8% of all), similar ones and a draw of the others.

How did O=S(=O)(NC(=S)c1ccccc1)c1ccccc1 do in these assays?
TAG inh: inactive; Jurkat NFkB inh: inactive; 697 NFkB inh: inactive; hiPSC survival: inactive; Gli-Sufu block: inactive

How did CCN1CCS/C1=C\C=C\C1=[N+](CC)CCS1 do in these assays?
TAG inh: inactive; Hep lipid drop: inactive; hiPSC survival: inactive; Gli-Sufu block: 81; Gli antag conf: 87; SufuKO cytotox: 34; Wnt3a counter: 50

Results for COc1ccc(CCN2CC(C(=O)O)CC2=O)cc1 (stereo not drawn) ?
Hep lipid drop: inactive; Jurkat NFkB inh: inactive; 697 NFkB inh: inactive; hiPSC survival: inactive; Gli-Sufu block: 96.1; Gli antag conf: inactive; SufuKO cytotox: inactive; Wnt3a counter: inactive

How did C=CCSc1nnc(NC(=O)c2cccc(S(=O)(=O)N(C)c3ccccc3)c2)s1 do in these assays?
Hep lipid drop: inactive; Jurkat NFkB inh: inactive; 697 NFkB inh: inactive; hiPSC survival: inactive; Gli-Sufu block: 74; Gli antag conf: inactive; SufuKO cytotox: inactive; Wnt3a counter: inactive

What do the screens show for `COc1ccc(N(C)C(=O)c2cn(CC(C)C)c(=O)c3cc(OC)c(OC)cc23)cc1`?
Jurkat NFkB inh: inactive; 697 NFkB inh: inactive; hiPSC survival: inactive; Gli-Sufu block: inactive

How did O=C(Nc1nnc(-c2cccs2)o1)c1cccc(F)c1 do in these assays?
TAG inh: inactive; Jurkat NFkB inh: inactive; 697 NFkB inh: inactive; hiPSC survival: inactive; Gli-Sufu block: inactive; Gli antag conf: inactive; SufuKO cytotox: inactive; Wnt3a counter: inactive

Results for O=C(NNC(=O)c1cc([N+](=O)[O-])ccc1Cl)c1cccnc1 ?
TAG inh: inactive; Hep lipid drop: inactive; Jurkat NFkB inh: inactive; 697 NFkB inh: inactive; hiPSC survival: inactive; Gli-Sufu block: inactive; Gli antag conf: inactive; SufuKO cytotox: inactive; Wnt3a counter: inactive

How did O=C(Oc1coc(CSc2nnc(NC(=O)C3CC3)s2)cc1=O)c1c(F)cccc1F do in these assays?
TAG inh: inactive; Hep lipid drop: inactive; Jurkat NFkB inh: inactive; 697 NFkB inh: inactive; hiPSC survival: inactive; Gli-Sufu block: inactive

What do the screens show for `Cc1nn(C)c(C)c1N1C(=O)c2cccc3c(N)ccc(c23)C1=O`?
Hep lipid drop: inactive; hiPSC survival: inactive; Gli-Sufu block: inactive

What do the screens show for `Cc1ccc2[nH]c3c(N4CCOCC4)ncnc3c2c1`?
TAG inh: inactive; Hep lipid drop: inactive; Jurkat NFkB inh: inactive; 697 NFkB inh: inactive; hiPSC survival: inactive; Gli-Sufu block: inactive

What do the screens show for `O=C(COC(=O)CCCSc1nc2ccccc2[nH]1)NC(=O)NC1CCCC1`?
TAG inh: inactive; Jurkat NFkB inh: inactive; 697 NFkB inh: inactive; hiPSC survival: inactive; Gli-Sufu block: inactive; Gli antag conf: inactive; SufuKO cytotox: inactive; Wnt3a counter: inactive

Results for N#CCN(N=Nc1ccccc1)c1ccccc1 ?
Jurkat NFkB inh: inactive; 697 NFkB inh: inactive; hiPSC survival: inactive; Gli-Sufu block: inactive

What do the screens show for `Nc1ccc(OCc2ccccc2)cc1`?
TAG inh: inactive; Hep lipid drop: inactive; Jurkat NFkB inh: inactive; 697 NFkB inh: inactive; hiPSC survival: inactive; Gli-Sufu block: inactive

Results for O=C(Nc1nc(-c2cccnc2)cs1)c1ccccc1[N+](=O)[O-] ?
TAG inh: inactive; Hep lipid drop: inactive; Jurkat NFkB inh: inactive; 697 NFkB inh: inactive; hiPSC survival: inactive; Gli-Sufu block: inactive

Results for CCOC(=O)C1(CCOc2ccccc2)CCN(Cc2cccc(F)c2)CC1 ?
TAG inh: inactive; Hep lipid drop: inactive; Jurkat NFkB inh: inactive; 697 NFkB inh: inactive; hiPSC survival: inactive; Gli-Sufu block: 59.7; Gli antag conf: inactive; SufuKO cytotox: 25.8; Wnt3a counter: inactive

Results for C/C(=N\NC(=O)c1c[nH]c2ccccc12)c1ccccn1 ?
TAG inh: inactive; Hep lipid drop: inactive; Jurkat NFkB inh: inactive; 697 NFkB inh: inactive; hiPSC survival: inactive; Gli-Sufu block: inactive

What do the screens show for `Cc1ccc(C)c(S(=O)(=O)N(C)c2ccc(OC(=O)C3CCN(C(=O)Nc4ccccc4)CC3)cc2)c1`?
TAG inh: inactive; hiPSC survival: inactive; Gli-Sufu block: inactive

What do the screens show for `CCOc1cc2[nH]c(=O)n(CCCC(=O)NCc3ccco3)c(=O)c2cc1OCC`?
TAG inh: inactive; Jurkat NFkB inh: inactive; 697 NFkB inh: inactive; hiPSC survival: inactive; Gli-Sufu block: inactive

What do the screens show for `CCN(C(=O)c1ccnn1C)c1ccccc1`?
Hep lipid drop: inactive; Jurkat NFkB inh: inactive; 697 NFkB inh: inactive; hiPSC survival: inactive; Gli-Sufu block: inactive

Results for COc1cccc(C(C(=O)NCC2CCCO2)N(C(=O)Cn2nnc3ccccc32)c2ccccc2C(C)=O)c1OC (stereo not drawn) ?
Hep lipid drop: inactive; Jurkat NFkB inh: inactive; 697 NFkB inh: inactive; hiPSC survival: inactive; Gli-Sufu block: inactive

How did COc1ccc(C(=O)NN(C)c2nc(C(F)(F)F)nc3ccccc23)cc1 do in these assays?
TAG inh: inactive; Hep lipid drop: inactive; hiPSC survival: inactive; Gli-Sufu block: 56.1; Gli antag conf: 54.6; SufuKO cytotox: 63.4; Wnt3a counter: inactive

How did CCC(C(=O)NCCC(C)C)n1ccc2cc(S(=O)(=O)N3CCCCC3)ccc21 (stereo not drawn) do in these assays?
Hep lipid drop: inactive; Jurkat NFkB inh: inactive; 697 NFkB inh: inactive; hiPSC survival: inactive; Gli-Sufu block: 67; Gli antag conf: inactive; SufuKO cytotox: inactive; Wnt3a counter: inactive

What do the screens show for `CC(CC(=O)Nc1ccc(S(=O)(=O)N2CCOCC2)cc1)c1ccccc1` (stereo not drawn)?
TAG inh: inactive; Hep lipid drop: inactive; Jurkat NFkB inh: inactive; 697 NFkB inh: inactive; hiPSC survival: inactive; Gli-Sufu block: inactive

Results for CCOc1ccccc1NC(=S)NC(=O)CCCOc1ccc(Cl)cc1Cl ?
Hep lipid drop: inactive; Jurkat NFkB inh: inactive; 697 NFkB inh: inactive; hiPSC survival: inactive; Gli-Sufu block: 65; Gli antag conf: inactive; SufuKO cytotox: inactive; Wnt3a counter: inactive

How did CCOc1cc(/C=C2\CN(C)C/C(=C\c3ccc(O)c(OCC)c3)C2=O)ccc1O do in these assays?
Hep lipid drop: inactive; Jurkat NFkB inh: inactive; 697 NFkB inh: inactive; hiPSC survival: inactive; Gli-Sufu block: inactive
